Laboratory results from ChEMBL document CHEMBL4765349, “Design, synthesis and biological evaluation of novel N-sulfonylamidine-based derivatives as c-Met inhibitors via Cu-catalyzed three-component reaction” (Eur J Med Chem, 2020).
Active and inactive are the calls of the source. The calls are words filed in the database; no cut-off is given here.

How the values were obtained:
[1] = target: T1, Hepatocyte growth factor receptor (Homo sapiens, UniProt P08581); assay: Inhibition of c-MET (unknown origin) using poly (Glu, Tyr)4:1 as substrate in presence of ATP measured after 30 mins by HTRF assay
T1 sequence (P08581 whole entry): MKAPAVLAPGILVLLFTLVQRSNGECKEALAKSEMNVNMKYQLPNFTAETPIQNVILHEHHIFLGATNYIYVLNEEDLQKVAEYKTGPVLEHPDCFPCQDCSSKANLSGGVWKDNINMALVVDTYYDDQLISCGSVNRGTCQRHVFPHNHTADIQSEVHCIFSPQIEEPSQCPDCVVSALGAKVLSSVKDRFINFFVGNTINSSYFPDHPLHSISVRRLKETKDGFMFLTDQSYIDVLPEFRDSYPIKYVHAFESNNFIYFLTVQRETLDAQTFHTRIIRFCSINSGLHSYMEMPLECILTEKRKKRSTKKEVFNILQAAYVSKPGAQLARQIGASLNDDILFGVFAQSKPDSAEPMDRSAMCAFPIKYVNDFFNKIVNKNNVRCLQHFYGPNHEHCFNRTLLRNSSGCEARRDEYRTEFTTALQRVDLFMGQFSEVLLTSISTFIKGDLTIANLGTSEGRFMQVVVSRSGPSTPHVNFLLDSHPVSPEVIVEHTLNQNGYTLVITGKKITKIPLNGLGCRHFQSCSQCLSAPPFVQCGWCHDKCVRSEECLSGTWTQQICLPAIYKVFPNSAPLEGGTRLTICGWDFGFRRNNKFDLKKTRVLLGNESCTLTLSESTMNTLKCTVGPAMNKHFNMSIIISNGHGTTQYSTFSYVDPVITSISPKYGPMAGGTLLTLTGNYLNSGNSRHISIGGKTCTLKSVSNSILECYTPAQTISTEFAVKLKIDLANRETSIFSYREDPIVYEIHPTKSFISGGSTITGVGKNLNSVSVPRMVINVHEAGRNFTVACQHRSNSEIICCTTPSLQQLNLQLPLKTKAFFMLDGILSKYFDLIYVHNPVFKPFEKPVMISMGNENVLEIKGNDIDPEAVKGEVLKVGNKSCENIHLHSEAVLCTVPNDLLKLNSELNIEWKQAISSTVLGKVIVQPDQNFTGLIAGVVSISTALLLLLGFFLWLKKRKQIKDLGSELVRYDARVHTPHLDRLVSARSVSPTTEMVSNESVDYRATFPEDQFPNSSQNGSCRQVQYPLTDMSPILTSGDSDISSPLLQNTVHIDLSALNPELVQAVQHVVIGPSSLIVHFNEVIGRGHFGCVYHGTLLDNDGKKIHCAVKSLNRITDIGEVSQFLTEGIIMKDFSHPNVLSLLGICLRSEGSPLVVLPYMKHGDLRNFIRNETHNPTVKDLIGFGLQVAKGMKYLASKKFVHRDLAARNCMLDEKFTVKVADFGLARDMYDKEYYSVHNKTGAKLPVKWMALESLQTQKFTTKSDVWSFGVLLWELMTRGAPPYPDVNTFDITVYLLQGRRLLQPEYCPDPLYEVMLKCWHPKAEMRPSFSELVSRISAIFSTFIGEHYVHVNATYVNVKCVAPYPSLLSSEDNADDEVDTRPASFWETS

MKN-45 = assay: Cytotoxicity against human MKN-45 cells assessed as inhibition of cell proliferation measured after 72 hrs by MTT assay; format: functional, cell-based; conditions: MKN-45, 72 h
MDA-MB-231 = assay: Cytotoxicity against human MDA-MB-231 cells assessed as inhibition of cell proliferation measured after 72 hrs by MTT assay; format: functional, cell-based; conditions: MDA-MB-231, 72 h
A549 [2] = assay: Induction of apoptosis in human A549 cells assessed as early apoptosis measured after 12 hrs by Annexin V-FITC/ Propidium iodide stain based flow cytometry assay; format: functional, cell-based; conditions: dose 0.25-1 µM
Summary of the method: (§1)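 Cells double-stained with FITC-annexin V and propidium iodide, then flow cytometry gave the percentages of early and late apoptotic cells.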

A549 [3] = assay: Induction of apoptosis in human A549 cells assessed as late apoptosis measured after 12 hrs by Annexin V-FITC/ Propidium iodide stain based flow cytometry assay; format: functional, cell-based; conditions: dose 0.25-1 µM; summary of the method: as §1
A549 [4] = assay: Induction of cell cycle arrest in human A549 cells assessed as increased accumulation of cells at G2/M phase measured after 24 hrs by Propidium iodide stain based Flow cytometry assay; format: functional; conditions: dose 0.25-1 µM
Summary of the method: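 A549 cells exposed to vehicle or 0.25, 0.5 or 1.0 µM compound. DNA content measured by propidium iodide staining with RNase and flow cytometry, and the G2/M fraction was scored.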

[5] = Toxicity in Balb/c mouse assessed as survival rate at 100 mg/kg, ip measured after 15 days; format: organism-based; conditions: in vivo, time 15 day
Summary of the method: (§2)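 Acute toxicity: 8-week-old male BALB/c mice, randomized in groups of n = 10, given a single intraperitoneal injection on day zero (vehicle only, 100, 200, 300 or 400 mg/kg). A further untreated group served as normal control. Survival on day 15 was reported as a percentage.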

[6] = Toxicity in Balb/c mouse assessed as survival rate at 300 mg/kg, ip measured after 15 days; format: organism-based; conditions: in vivo, time 15 day; summary of the method: as §2
[7] = Toxicity in Balb/c mouse assessed as survival rate at 400 mg/kg, ip measured after 15 days; format: organism-based; conditions: in vivo, time 15 day; summary of the method: as §2
[8] = Toxicity in Balb/c mouse assessed as allergic reaction at 100 to 200 mg/kg, ip measured after 15 days; format: organism-based; conditions: in vivo, 360 h, dose 100-200 mg/kg, time 15 day
Summary of the method: (§3)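 Acute toxicity in 8-week-old male BALB/c mice, randomized into groups of n = 10. Single intraperitoneal dose on day 0 of vehicle or 100, 200, 300 or 400 mg/kg, plus an untreated control group. Mice watched for 15 days for deaths, abnormalities, anaphylactic or allergic reactions and body weight loss.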

[9] = Toxicity in Balb/c mouse assessed as body weight at 100 to 200 mg/kg, ip measured after 15 days; format: organism-based; conditions: in vivo, 360 h, dose 100-200 mg/kg, time 15 day; summary of the method: as §3
FHC = assay: Cytotoxicity against human FHC cells assessed as inhibtion of cell proliferation measured after 72 hrs by MTT assay
[10] = Selectivity index, ratio of IC50 for human HUVEC cells assessed as inhibition of cell proliferation to IC50 of HT-29 cells assessed as inhibition of cell proliferation; format: toxicity; conditions: HUVEC cells versus HT-29 cells, read-out: Selectivity Index
[11] = Cmax in Balb/c mouse at 2 mg/kg, iv measured after 24 hrs by LC/MS/MS analysis; format: ADME, organism-based; parameters: route intravenous, dose 2 mg/kg, time 24 hrs; conditions: in vivo
Summary of the method: (§4)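 BALB/c mice dosed once orally at 8 mg/kg or intravenously at 2 mg/kg. Plasma concentration followed over time, and Cmax, Tmax, AUC0-∞, elimination half-life, clearance and oral bioavailability were derived from it.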

[12] = AUC (0 to infinity) in Balb/c mouse at 2 mg/kg, iv measured after 24 hrs by LC/MS/MS analysis; format: ADME, organism-based; parameters: route intravenous, time 24 hrs, dose 2 mg/kg; conditions: in vivo; summary of the method: as §4
[13] = Half life in Balb/c mouse at 8 mg/kg, po measured after 24 hrs by LC/MS/MS analysis; format: ADME, organism-based; conditions: in vivo; summary of the method: as §4
[14] = Cmax in Balb/c mouse at 8 mg/kg, po measured after 24 hrs by LC/MS/MS analysis; format: ADME, organism-based; parameters: route oral, time 24 hrs, dose 8 mg/kg; conditions: in vivo; summary of the method: as §4
[15] = Tmax in Balb/c mouse at 8 mg/kg, po measured after 24 hrs by LC/MS/MS analysis; format: ADME, organism-based; conditions: in vivo; summary of the method: as §4
[16] = AUC (0 to infinity) in Balb/c mouse at 8 mg/kg, po measured after 24 hrs by LC/MS/MS analysis; format: ADME, organism-based; parameters: route oral, time 24 hrs, dose 8 mg/kg; conditions: in vivo; summary of the method: as §4
[17] = Clearance in Balb/c mouse at 8 mg/kg, po measured after 24 hrs by LC/MS/MS analysis; format: ADME, organism-based; conditions: in vivo
Summary of the method: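 Clearance from the plasma profile of BALB/c mice after a single oral dose of 8 mg/kg.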

[18] = Oral bioavailability in Balb/c mouse at 8 mg/kg measured after 24 hrs by LC/MS/MS analysis; format: ADME, organism-based; conditions: in vivo; summary of the method: as §4
[19] = target: Platelet-derived growth factor receptor beta (Homo sapiens, UniProt P09619); assay: Inhibition of PDGFR beta (unknown origin) using poly (Glu, Tyr)4:1 as substrate in presence of ATP measured after 30 mins by HTRF assay
Sequence of Platelet-derived growth factor receptor beta (P09619 whole entry): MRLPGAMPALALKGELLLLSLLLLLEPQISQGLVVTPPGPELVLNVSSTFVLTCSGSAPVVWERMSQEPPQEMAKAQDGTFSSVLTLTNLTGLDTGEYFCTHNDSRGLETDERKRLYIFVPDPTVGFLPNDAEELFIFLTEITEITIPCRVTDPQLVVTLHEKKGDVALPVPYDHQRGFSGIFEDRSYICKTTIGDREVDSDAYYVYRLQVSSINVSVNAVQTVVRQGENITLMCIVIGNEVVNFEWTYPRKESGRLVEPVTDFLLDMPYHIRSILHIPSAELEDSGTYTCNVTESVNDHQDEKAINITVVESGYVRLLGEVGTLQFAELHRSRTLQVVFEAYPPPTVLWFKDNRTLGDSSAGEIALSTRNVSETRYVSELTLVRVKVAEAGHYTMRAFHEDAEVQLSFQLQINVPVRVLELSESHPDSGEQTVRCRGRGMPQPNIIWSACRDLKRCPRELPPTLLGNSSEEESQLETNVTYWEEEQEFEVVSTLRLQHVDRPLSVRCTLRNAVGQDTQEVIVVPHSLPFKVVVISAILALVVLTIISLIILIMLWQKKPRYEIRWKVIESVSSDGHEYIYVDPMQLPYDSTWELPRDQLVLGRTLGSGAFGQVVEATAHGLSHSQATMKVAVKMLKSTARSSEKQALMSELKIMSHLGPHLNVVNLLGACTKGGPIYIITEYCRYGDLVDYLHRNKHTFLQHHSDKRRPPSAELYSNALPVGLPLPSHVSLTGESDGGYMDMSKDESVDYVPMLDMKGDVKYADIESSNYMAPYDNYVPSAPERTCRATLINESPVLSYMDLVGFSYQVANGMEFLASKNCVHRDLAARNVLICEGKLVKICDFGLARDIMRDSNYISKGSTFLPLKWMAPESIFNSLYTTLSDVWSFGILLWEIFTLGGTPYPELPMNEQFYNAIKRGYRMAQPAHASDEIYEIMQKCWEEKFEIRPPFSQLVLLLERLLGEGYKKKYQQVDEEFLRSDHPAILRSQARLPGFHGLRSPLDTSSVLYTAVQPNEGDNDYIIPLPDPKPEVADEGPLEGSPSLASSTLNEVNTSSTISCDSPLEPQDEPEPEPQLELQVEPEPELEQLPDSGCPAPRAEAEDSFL
Summary of the method: (§5)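 Kinase inhibition measured by homogeneous time-resolved fluorescence (HTRF) across a panel of Ron, ALK and other tyrosine kinases, with IC50 as the read-out.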

[20] = target: Vascular endothelial growth factor receptor 2 (Homo sapiens, UniProt P35968); assay: Inhibition of VEGFR 2 (unknown origin) using poly (Glu, Tyr)4:1 as substrate in presence of ATP measured after 30 mins by HTRF assay
[21] = target: Epidermal growth factor receptor (Homo sapiens, UniProt P00533); assay: Inhibition of EGFR (unknown origin) using poly (Glu, Tyr)4:1 as substrate in presence of ATP measured after 30 mins by HTRF assay; summary of the method: as §5
[22] = target: ALK tyrosine kinase receptor (Homo sapiens, UniProt Q9UM73); assay: Inhibition of ALK (unknown origin) using poly (Glu, Tyr)4:1 as substrate in presence of ATP measured after 30 mins by HTRF assay; summary of the method: as §5
Sequence of ALK tyrosine kinase receptor (Q9UM73 whole entry): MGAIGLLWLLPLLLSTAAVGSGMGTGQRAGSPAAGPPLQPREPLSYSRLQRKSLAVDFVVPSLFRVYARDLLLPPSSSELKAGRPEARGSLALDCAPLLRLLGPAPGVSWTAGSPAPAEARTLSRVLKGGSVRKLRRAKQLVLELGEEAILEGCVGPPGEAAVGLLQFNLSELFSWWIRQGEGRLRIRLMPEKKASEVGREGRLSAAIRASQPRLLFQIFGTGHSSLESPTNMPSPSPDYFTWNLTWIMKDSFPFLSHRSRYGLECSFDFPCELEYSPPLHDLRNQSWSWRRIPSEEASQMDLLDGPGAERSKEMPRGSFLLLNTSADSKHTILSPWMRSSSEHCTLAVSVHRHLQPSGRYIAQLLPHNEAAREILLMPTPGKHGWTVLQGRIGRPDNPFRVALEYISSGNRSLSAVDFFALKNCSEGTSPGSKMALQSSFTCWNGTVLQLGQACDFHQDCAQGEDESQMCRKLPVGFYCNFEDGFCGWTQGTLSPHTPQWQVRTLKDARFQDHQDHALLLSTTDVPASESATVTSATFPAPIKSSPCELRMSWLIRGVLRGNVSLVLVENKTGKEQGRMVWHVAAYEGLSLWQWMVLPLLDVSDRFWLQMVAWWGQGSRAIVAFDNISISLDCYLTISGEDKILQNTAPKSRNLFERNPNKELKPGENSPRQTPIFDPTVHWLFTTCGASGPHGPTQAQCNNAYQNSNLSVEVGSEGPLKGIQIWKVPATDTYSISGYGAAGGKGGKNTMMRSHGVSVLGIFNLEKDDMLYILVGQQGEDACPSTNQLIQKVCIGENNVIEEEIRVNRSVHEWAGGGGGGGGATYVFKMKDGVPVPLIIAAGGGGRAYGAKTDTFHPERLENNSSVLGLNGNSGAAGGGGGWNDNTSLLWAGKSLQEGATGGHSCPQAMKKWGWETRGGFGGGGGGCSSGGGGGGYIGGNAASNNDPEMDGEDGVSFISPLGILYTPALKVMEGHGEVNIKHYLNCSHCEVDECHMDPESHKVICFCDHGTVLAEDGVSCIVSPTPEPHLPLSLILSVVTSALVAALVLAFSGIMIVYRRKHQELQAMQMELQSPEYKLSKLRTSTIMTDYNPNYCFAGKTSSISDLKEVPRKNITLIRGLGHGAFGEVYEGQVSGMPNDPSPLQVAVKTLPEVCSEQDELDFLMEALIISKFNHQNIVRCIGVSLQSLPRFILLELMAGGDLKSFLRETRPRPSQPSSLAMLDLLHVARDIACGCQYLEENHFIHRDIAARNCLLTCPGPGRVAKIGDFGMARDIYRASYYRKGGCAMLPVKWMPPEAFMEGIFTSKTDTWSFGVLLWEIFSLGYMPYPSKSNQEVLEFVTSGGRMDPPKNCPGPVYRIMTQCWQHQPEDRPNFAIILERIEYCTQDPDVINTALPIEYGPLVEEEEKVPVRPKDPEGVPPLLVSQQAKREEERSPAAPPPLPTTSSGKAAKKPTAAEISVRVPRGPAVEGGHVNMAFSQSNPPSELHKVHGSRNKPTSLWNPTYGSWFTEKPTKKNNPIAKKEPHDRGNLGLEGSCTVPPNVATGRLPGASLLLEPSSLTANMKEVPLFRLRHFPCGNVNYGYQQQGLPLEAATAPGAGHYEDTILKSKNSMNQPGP

A549 [23] = assay: cells; conditions: Homo sapiens, A549, 72 h
HT-29 = assay: cells; conditions: Homo sapiens, HT-29, 72 h
[24] = target: T1, Hepatocyte growth factor receptor; assay: Inhibition of human c-MET phosphorylation in human A549 cells measured after 1 hr by western blot analysis; conditions: dose 2-8 µmol/L

SMILES: COCC/C(=N\S(=O)(=O)Cc1ccc(Cl)cc1)Nc1ccc(Oc2ccnc3cc(OCCCN4CCOCC4)c(OC)cc23)c(F)c1
- IC50 [1]: 2.89 nM
- IC50 (MKN-45): 480 nM
- IC50 (MDA-MB-231): 720 nM
- Activity (A549 [2]): Dose-dependent effect
- Activity (A549 [3]): Dose-dependent effect
- Activity (A549 [4]): Dose-dependent effect
- survival at 360 h [5]: 100%
- survival at 360 h [6]: 70%
- survival at 360 h [7]: 50%
- Activity [8]: Non-Toxic
- Activity [9]: Non-Toxic
- IC50 (FHC): 6120 nM
- selectivity ratio [10]: 4.2
- Cmax [11]: 676 ng/mL
- AUC [12]: 2.3 µg/h/mL
- half-life [13]: 3.5 h
- Cmax [14]: 1230 ng/mL
- Tmax [15]: 2.5 h
- AUC [16]: 6.8 µg/h/mL
- CL/F [17]: 19.7 mL/min/kg
- bioavailability [18]: 74%
- IC50 [19]: 565 nM
- IC50 [20]: 673 nM
- IC50 [21]: > 10000 nM
- IC50 [22]: > 10000 nM
- IC50 (A549 [23]): 280 nM
- IC50 (HT-29): 320 nM
- inhibition [24]: Active
